The source of these data is paper PMC5672925 (British Journal of Cancer, 2017).

Data set [1] deals with relapsed and/or refractory MM. The conditions noted are these: ref Richardson et al, cited from earlier work.
For data set [2], the system named is patients with relapsed/refractory MM. Nature of the data set: Phase I dose escalation. It is filed as in vivo, human. The conditions noted are these: days 1, 4, 8, 11 every 3 weeks, up to KW-2478 175 mg m^−2 plus BTZ 1.3 mg m^−2. A digest of the protocol: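 DLT window was cycle 1, graded by CTCAE v4.0. DLT was related non-haematologic grade ≥3 toxicity (controllable GI events excepted) or grade 4 haematologic toxicity (neutropenia ≤5 days excepted).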

Data set [3] has the same test system. Put plainly: Safety: treatment-related adverse events. The class given is in vivo, human. A digest of the protocol:
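Safety population was all patients receiving ≥1 dose. AEs were graded by CTCAE v4.0; treatment-related meant possibly, probably or definitely drug-related per investigator. Vital signs, vision, peripheral neuropathy, haematology and chemistry were checked at screening, on days 1, 4, 8, 11 and 16–18 of each cycle, at end of treatment and at 30-day follow-up. Phase I screening included slit-lamp retinal examination.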

Data set [4] has as its system relapsed/refractory multiple myeloma. It is filed as in vivo, human. The conditions noted are these: comparison with historical single-agent BTZ. A digest of the protocol: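 Response graded by IMWG criteria, with minimal response added per ASH-FDA panel. Assessed in evaluable phase II patients plus phase I patients at RP2D (KW-2478 175 mg m−2 i.v. over 1 h, 30 min after BTZ 1.3 mg m−2 bolus, days 1, 4, 8, 11 of 21-day cycles). Duration of response ran from first CR/PR/MR to PD or death. PFS ran from treatment day 1 to PD or death. Both by Kaplan–Meier.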

Data set [5] can be described thus: Plasma pharmacokinetics of KW-2478 in phase I, cycle 1. It is filed as in vivo, human.
In data set [6] the test system is patients with advanced, relapsed/refractory B-cell malignancies (predominantly with MM). The conditions noted are these: ref Yong et al, 2016, cited from earlier work.
The test system of a further data set is MM models. The conditions noted are these: cited from earlier work.
[7] abbreviates: large-scale phase III trials, 2005, Orlowski et al, 2007.

“Also recorded” adds a separate entry of the source.

With `CC(C)C[C@H](NC(=O)[C@H](Cc1ccccc1)NC(=O)c1cnccn1)B(O)O` [BTZ, bortezomib], the “ORR, BTZ alone (reference)” value in data set [1] (SUMMIT trial, 2006) is on record as 35%. Further, in data set [1] (setting [7]), the “Median PFS, single-agent BTZ” value was roughly 6 months and the “ORR, single-agent BTZ” value is reported as roughly 40%.
For `CCc1c(O)cc(O)c(C(=O)c2ccc(OCCN3CCOCC3)c(OC)c2)c1CC(=O)N(CCOC)CCOC` [KW-2478], the “Maximum tolerated dose (MTD)” value in data set [2] is on record as “not reached”. Also, the Ocular safety entry in data set [3] (in combination with BTZ) is reported as “did not raise any ocular safety concerns”. For the same compound, in data set [3] (in vivo), the “Effect on toxicity of BTZ in the combination regimen” value is given as “did not enhance the toxicity of BTZ”. For the same compound, in data set [4], the “Contribution of KW-2478 to the efficacy of BTZ alone” value is listed as “insufficient evidence that KW-2478 added to the efficacy of BTZ alone”. Besides, the “Mean CL, range” value is 25.9 to 33.3 L/h in data set [5] (130 mg m^−2 dose) and 32.2 to 62.0 L/h in data set [5] (175 mg m^−2 dose). Further, the “Effect of increase in BTZ dose on KW-2478 pharmacokinetics” value in data set [5] (co-administered BTZ 1 vs 1.3 mg m^−2) is given as “did not affect”. Besides, the Accumulation result in data set [5] (day 11 vs day 1, cycle 1) is “Accumulation did not occur”. Besides, the Single-agent clinical activity entry in data set [6] is listed as “modest single-agent activity; also recorded: preliminary signs of clinical activity were seen”. Besides, the Tolerability result in data set [6] (single agent) is recorded as “well tolerated”. In addition, the Antitumour activity entry in the data set with MM models (KW-2478 alone, ref Nakashima et al, 2010) was “exhibits antitumour activity”. Moreover, the “Antitumour activity in MM cells in the presence of bone marrow stromal cells” value in the data set with MM models (ref Juliger et al, 2008) is reported as “retained”.
